Data reported in ChEMBL document CHEMBL4316599, “Synthesis, in vitro and in vivo biological evaluation of substituted 3-(5-imidazo[2,1-b]thiazolylmethylene)-2-indolinones as new potent anticancer agents” (Eur J Med Chem, 2019).
The source made the active and inactive calls. The rule behind the calls is not given here.

Key:
[1] = tested on: K562; assay: Cytotoxicity against human K562 cells after 48 hrs by SRB assay; assay type: functional, cell-based
[2] = tested on: E0771; assay: Antitumor activity mouse E0771 cells implanted in C57BL/6 mouse assessed tumor growth inhibition at 30 mg/kg, ip dosed every other day for 20 days relative to control; assay type: functional; settings: 480 h, read-out: TGI
Procedure, shortened: (§1)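 Syngeneic allograft: C57BL/6 mice, six weeks old, given 2.5×10^5 BL6-B16 or E0771 cells subcutaneously in the dorsolateral flank in PBS. Dosing began at about 100 mm³. Test compound or reference was given intraperitoneally every other day in 50 μL DMSO, with DMSO vehicle controls. Tumor volume was compared with the vehicle group, 5 animals per group, mean ± SEM, by 2-way ANOVA with Bonferroni correction.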

[3] = tested on: K562; assay: Cytotoxicity against human K562 cells after 16 hrs by SRB assay; settings: K562, 16 h
[4] = tested on: K562; assay: Cell cycle arrest in human K562 cells assessed as mitotic index at 5 times IC50 by Giemsa staining-based assay (reference value: 3%); assay type: functional
[5] = tested on: B16-BL6; assay: Antitumor activity mouse B16-BL6 cells implanted in C57BL/6 mouse assessed tumor growth inhibition at 30 mg/kg, ip dosed every other day for 18 days relative to control; assay type: functional; settings: 432 h, read-out: TGI; procedure, shortened: as §1
[6] = tested on: K562; assay: Cell cycle arrest in human K562 cells assessed as mitotic index at IC50 by Giemsa staining-based assay (reference value: 3%); assay type: functional
[7] = tested on: K562; assay: Cell cycle arrest in human K562 cells assessed as mitotic index at 10 times IC50 by Giemsa staining-based assay (reference value: 3%); assay type: functional
[8] = tested on: HeLa; assay: Induction of mitochondrial membrane depolarization in human HeLa cells at 250 to 500 nM after 6 to 48 hrs by JC-1 staining-based assay; assay type: functional, cell-based; settings: TDE = time-dependent effect
Procedure, shortened: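 HeLa cells treated at 250-500 nM for 6, 12, 24 or 48 h, then stained with JC-1. Percentage of cells with low mitochondrial membrane potential measured by flow cytometry. Mean ± SEM of three independent experiments.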

[9] = tested on: A549; assay: Cell cycle arrest in human A549 cells assessed as accumulation of cells at G2/M phase after 24 hrs by propidium iodide staining-based flow cytometric analysis; assay type: functional
Procedure, shortened: (§2)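 Cells exposed to a range of concentrations for 24 h (HeLa at 5×10^5 cells), then fixed in ice-cold 70% ethanol. Lysis buffer with RNase A and 0.1% Triton X-100 was applied before PI staining. DNA content was read by flow cytometry and G1/S/G2/M fractions taken from DNA histograms. Mean ± SEM of two independent experiments.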

[10] = tested on: HeLa; assay: Cell cycle arrest in human HeLa cells assessed as reduction in accumulation of cells at G1 phase up to 1000 nM after 24 hrs by propidium iodide staining-based flow cytometric analysis; assay type: functional; procedure, shortened: as §2
[11] = tested on: HT-29; assay: Cell cycle arrest in human HT-29 cells assessed as accumulation of cells at G2/M phase after 24 hrs by propidium iodide staining-based flow cytometric analysis; assay type: functional; procedure, shortened: as §2
[12] = target: Tubulin (Bos taurus, UniProt Q6B856+Q862L2+Q862F3); assay: Inhibition of bovine brain tubulin polymerization after 20 mins by spectrophotometric analysis
Procedure, shortened: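 Bovine brain tubulin (10 μM) in glutamate buffer preincubated with varying compound levels at 30 °C, then chilled to 0 °C. GTP added to 0.4 mM final, then warmed to 30 °C. Assembly followed by turbidity at 350 nm. IC50 is the concentration halving the extent of assembly after 20 min.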

[13] = tested on: A549; assay: Induction of apoptosis in human A549 cells at 100 nM after 24 to 48 hrs by Annexin V-FITC/propidium iodide staining-based flow cytometric analysis; assay type: functional, cell-based
Procedure, shortened: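 A549 cells treated 24 or 48 h at 12.5–100 nM, then double-stained with annexin-V-FITC and PI. Phosphatidylserine exposure was read by flow cytometry. Mean ± SEM of three independent experiments.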

[14] = tested on: HeLa; assay: Induction of apoptosis in human HeLa cells assessed as increase in caspase-3 activity at 50 to 250 nM after 24 hrs by Western blot analysis; assay type: functional, cell-based
Procedure, shortened: (§3)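 HeLa cells treated 24 h, washed in ice-cold PBS and lysed on ice 30 min. Lysates were spun at 15000 x g, 4 °C. 10 µg protein run on SDS-PAGE and blotted to PVDF. Blots were blocked in 5% BSA overnight at 4 °C and probed 2 h at room temperature. Detection by HRP-secondary and ECL, with bands normalized to β-actin as fold of untreated. Three independent experiments, one-way ANOVA/Dunnett.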

[15] = target: T1, Tubulin (Bos taurus) (UniProt Q6B856+Q862L2+Q862F3); assay: Inhibition of [3H]colchicine binding to bovine brain tubulin at 50 uM after 20 mins relative to control
Procedure, shortened: (§4)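 Reaction mixtures held 1 μM tubulin, 5 μM [³H]colchicine and test compound at 5 or 50 μM. Read-out was percent inhibition of colchicine binding.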

[16] = tested on: HeLa; assay: Induction of apoptosis in human HeLa cells assessed as decrease in Bcl-2 levels at 50 to 250 nM after 24 hrs by Western blot analysis; assay type: functional, cell-based; procedure, shortened: as §3
[17] = Cytotoxicity against human COLON cells after 48 hrs by SRB assay; assay type: functional
Procedure, shortened: (§5)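 NCI-60 screen: single-dose pass at 10^-5 M, then a five-concentration assay from 10^-9 to 10^-4 M (highest 100 μM). Exposure was 48 h under standard NCI protocols. GI50, TGI and LC50 were derived per cell line and averaged by subpanel. Repeated tests are the mean of two experiments.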

[18] = tested on: HeLa; assay: Cell cycle arrest in human HeLa cells assessed as accumulation of cells at G2/M phase after 24 hrs by propidium iodide staining-based flow cytometric analysis; assay type: functional; procedure, shortened: as §2
[19] = target: T1, Tubulin (Bos taurus); assay: Inhibition of [3H]colchicine binding to bovine brain tubulin at 5 uM after 20 mins relative to control; procedure, shortened: as §4
[20] = tested on: Breast carcinoma cell; assay: Cytotoxicity against human breast cancer cells after 48 hrs by SRB assay; assay type: functional; procedure, shortened: as §5
[21] = tested on: Melanoma cell line; assay: Cytotoxicity against human melanoma cells after 48 hrs by SRB assay; assay type: functional; procedure, shortened: as §5
[22] = tested on: Ovarian carcinoma cell; assay: Cytotoxicity against human ovarian cancer cells after 48 hrs by SRB assay; assay type: functional; procedure, shortened: as §5
[23] = Cytotoxicity against human PHA-stimulated PBL after 72 hrs by MTT assay; assay type: cell-based; settings: PHA-stimulated peripheral blood lymphocytes (PBL)
Procedure, shortened: (§6)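 Lymphocytes from healthy donors were isolated on a Lymphoprep gradient and held overnight in RPMI-1640 with 10% FBS. Non-adherent cells were set at 5×10^5 cells/mL, either resting or stimulated with 2.5 μg/mL PHA. Cells were exposed to a range of compound concentrations for 72 h and viability read by MTT. GI50 is the mean ± SEM of three separate experiments.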

[24] = Cytotoxicity against human PBL after 72 hrs by MTT assay; assay type: cell-based; settings: peripheral blood lymphocytes (PBL); procedure, shortened: as §6
[25] = tested on: HeLa; assay: Cell cycle arrest in human HeLa cells assessed as reduction in accumulation of cells at S phase up to 1000 nM after 24 hrs by propidium iodide staining-based flow cytometric analysis; assay type: functional; procedure, shortened: as §2
[26] = tested on: HT-29; assay: Cell cycle arrest in human HT-29 cells assessed as reduction in accumulation of cells at G1 phase up to 1000 nM after 24 hrs by propidium iodide staining-based flow cytometric analysis; assay type: functional; procedure, shortened: as §2
[27] = tested on: NSCLC; assay: Cytotoxicity against human NSCLC cells after 48 hrs by SRB assay; assay type: functional; procedure, shortened: as §5
[28] = tested on: CNS carcinoma cell; assay: Cytotoxicity against human CNS cancer cells after 48 hrs by SRB assay; assay type: functional; procedure, shortened: as §5
[29] = tested on: Prostatic carcinoma cell; assay: Cytotoxicity against human prostate cancer cells after 48 hrs by SRB assay; assay type: functional; procedure, shortened: as §5
[30] = tested on: Renal cancer cell line; assay: Cytotoxicity against human renal cancer cells after 48 hrs by SRB assay; assay type: functional; procedure, shortened: as §5
[31] = tested on: HeLa; assay: Cell cycle arrest in human HeLa cells assessed as decrease in p-cdc25c expression at 50 to 250 nM after 24 hrs by Western blot analysis; assay type: functional, cell-based; procedure, shortened: as §3
[32] = tested on: HT-29; assay: Cell cycle arrest in human HT-29 cells assessed as reduction in accumulation of cells at S phase up to 1000 nM after 24 hrs by propidium iodide staining-based flow cytometric analysis; assay type: functional; procedure, shortened: as §2
[33] = tested on: HeLa; assay: Induction of ROS generation in human HeLa cells at 250 nM after 12 to 24 hrs by H2-DCFDA staining-based assay; assay type: functional, cell-based
Procedure, shortened: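 HeLa cells treated 6, 12, 24 or 48 h, then loaded with H2-DCFDA and analysed by flow cytometry for ROS. Mean ± SEM of three independent experiments, compared against control.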

[34] = tested on: Leukemia cell; assay: Cytotoxicity against human leukemia cells after 48 hrs by SRB assay; assay type: functional; procedure, shortened: as §5
[35] = tested on: A549; assay: Cell cycle arrest in human A549 cells assessed as reduction in accumulation of cells at G1 phase up to 600 nM after 24 hrs by propidium iodide staining-based flow cytometric analysis; assay type: functional; procedure, shortened: as §2
[36] = tested on: A549; assay: Cell cycle arrest in human A549 cells assessed as reduction in accumulation of cells at S phase up to 600 nM after 24 hrs by propidium iodide staining-based flow cytometric analysis; assay type: functional; procedure, shortened: as §2
[37] = tested on: HeLa; assay: Induction of apoptosis in human HeLa cells assessed as increase in caspase-9 activity at 50 to 250 nM after 24 hrs by Western blot analysis; assay type: functional, cell-based; procedure, shortened: as §3
[38] = tested on: HeLa; assay: Induction of apoptosis in human HeLa cells assessed as decrease in Mcl-1 levels at 50 to 250 nM after 24 hrs by Western blot analysis; assay type: functional, cell-based; procedure, shortened: as §3
[39] = read-out: LC50 (the source's name)

## COc1ccc(/C=C\c2cc(OC)c(OC)c(OC)c2)cc1O [COMBRETASTATIN A4]
[1]
  Activity: Dose-dependent effect
[2]
  inhibition in vivo at 30 mg/kg: 30.9%
[3]
  IC50: 0.004 µM
[4]
  Activity: 32%
[5]
  inhibition in vivo at 30 mg/kg: 16 to 18%
[6]
  Activity: 15%
[7]
  Activity: 61%

## O=C1Nc2c(ccc3ccccc23)/C1=C\c1c(-c2cccnc2)nc2sccn12
[8]
  Activity: Tde
[9]
  Activity: Dose-dependent effect
[10]
  Activity: Active
[11]
  Activity: Dose-dependent effect
[12]
  IC50: 2.2 µM
[13]
  Activity: Active
[14]
  Activity: Active
[15]
  inhibition: 56%
[1]
  Activity: Dose-dependent effect
[16]
  Activity: Active
[17]
  GI50: 0.15 µM
  TGI: 9.42 µM
[17]; [39]
  CC50: 49 µM
[18]
  Activity: Dose-dependent effect
[19]
  inhibition: 31%
[20]
  GI50: 0.26 µM
  LC50 (concentration killing 50% of cells): 70.8 µM
  TGI: 20.1 µM
[21]
  GI50: 1.65 µM
  TGI: 17.6 µM
[21]; [39]
  CC50: 66.5 µM
[22]
  GI50: 1.21 µM
  LC50 (50% lethal concentration): 41.2 µM
  TGI: 12.3 µM
[23]
  GI50 at 72 h: 2.5 µM
[24]
  GI50 at 72 h: 3.1 µM
[3]
  IC50: 0.2 µM
[25]
  Activity: Active
[26]
  Activity: Active
[27]
  GI50: 1.78 µM
  LC50: 61.7 µM
  TGI: 16.2 µM
[28]
  GI50: 1.16 µM
  TGI: 13.9 µM
[28]; [39]
  CC50: 47.5 µM
[29]
  GI50: 0.1 µM
  TGI: 11.1 µM
[29]; [39]
  CC50: 33.4 µM
[30]
  GI50: 1.24 µM
  LC50 (50% lethal concentration): 49.2 µM
  TGI: 15.9 µM
[31]
  Activity: Active
[32]
  Activity: Active
[4]
  Activity: 64%
[6]
  Activity: 22%
[33]
  Activity: Active
[34]
  GI50: 0.11 µM
  TGI: 46.4 µM
[35]
  Activity: Active
[36]
  Activity: Active
[37]
  Activity: Active
[7]
  Activity: 78%
[38]
  Activity: Active
